Source: PubChem BioAssay
The source made the active and inactive calls.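 How the source made its calls, unless noted: active means mean duplicate potentiation above the buffer control mean plus 5 SD of buffer wells; inactive means the rest.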

Legend:
[1] = thallium flux activation in parental CHO cells, counter-screen for KCNQ1 potentiator project (AID 493006;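 active means duplicate-averaged activation above buffer control mean plus 5 SD of those controls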;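 on activation: fluorescence ratio of max minus min over baseline after K+ and Tl+ depolarization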); settings: parental CHO-K1 cells, FluxOR thallium flux, at 10 µM; stronger effect = higher value
Method in brief: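 Material: untransfected host CHO-K1 cells with FluxOR thallium dye. Timing: overnight 37 °C plating, 90 min RT dye, 20 min compound. Detection: kinetic FluxOR fluorescence, 10 s baseline, 110 s after stimulus. Read-out basis: max-minus-min fluorescence over baseline, percent of buffer-to-R-L3 span. Replicates: duplicate wells per compound, percent values averaged.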

[2] = molecular target: Potassium voltage-gated channel subfamily KQT member 1 (Homo sapiens) (UniProt P51787); test: KCNQ1 potassium channel potentiators, confirmation, FluxOR thallium flux, CHO cells, duplicates (AID 493007;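 active means potentiation averaged over duplicate wells exceeding buffer-only control mean by more than 3 SD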;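 on outcome: cells depolarized by a potassium plus thallium sulfate stimulus after compound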); settings: KCNQ1 cell line, FluxOR thallium flux fluorescence, at 10 µM; stronger effect = higher value, % of reference activator effect, buffer zero
Method in brief: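 Test system – KCNQ1-expressing CHO cell line · Incubation – FluxOR dye loading 90 min, compound exposure 20 min, room temperature · Detection – FluxOR Tl+ flux fluorescence, 10 s baseline plus 110 s recording · Controls – buffer-only wells as 0% and R-L3 activator as 100%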

[3] = molecular target: Potassium voltage-gated channel subfamily KQT member 2 (Rattus norvegicus) (UniProt O88943); test: rat KCNQ2 channel potentiation, selectivity assay for KCNQ1 potentiator project, KCNQ2-CHO-K1 cells (AID 493009); settings: FluxOR thallium flux fluorescence, at 10 µM; stronger effect = higher value, scaled: buffer 0, activator control 100;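 further: assay conditions were tuned for KCNQ1 rather than KCNQ2 modulators; signal is max minus min fluorescence divided by baseline after thallium stimulus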
[4] = molecular target: Potassium voltage-gated channel subfamily KQT member 1 (Homo sapiens) (UniProt P51787); test: KCNQ1 channel current potentiators, confirmation, orthogonal assay for KCNQ1 potentiator project, IonWorks patch clamp, KCNQ1-CHO cells (AID 493184;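 active means current rise at least 3 SD above the untreated control mean in each of two repeat wells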); settings: automated patch clamp current, at 10 µM; stronger effect = higher value
Method in brief: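 Read-out: Percent current increase versus pre-compound level | Assay system: CHO cells carrying KCNQ1 | Measured by: Automated perforated-patch electrophysiology | Medium: External bath solution at pH 7.4 | Dosing: One dose, 10 µM final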

Sequence of Potassium voltage-gated channel subfamily KQT member 1 (Homo sapiens) (P51787 whole entry, looked up): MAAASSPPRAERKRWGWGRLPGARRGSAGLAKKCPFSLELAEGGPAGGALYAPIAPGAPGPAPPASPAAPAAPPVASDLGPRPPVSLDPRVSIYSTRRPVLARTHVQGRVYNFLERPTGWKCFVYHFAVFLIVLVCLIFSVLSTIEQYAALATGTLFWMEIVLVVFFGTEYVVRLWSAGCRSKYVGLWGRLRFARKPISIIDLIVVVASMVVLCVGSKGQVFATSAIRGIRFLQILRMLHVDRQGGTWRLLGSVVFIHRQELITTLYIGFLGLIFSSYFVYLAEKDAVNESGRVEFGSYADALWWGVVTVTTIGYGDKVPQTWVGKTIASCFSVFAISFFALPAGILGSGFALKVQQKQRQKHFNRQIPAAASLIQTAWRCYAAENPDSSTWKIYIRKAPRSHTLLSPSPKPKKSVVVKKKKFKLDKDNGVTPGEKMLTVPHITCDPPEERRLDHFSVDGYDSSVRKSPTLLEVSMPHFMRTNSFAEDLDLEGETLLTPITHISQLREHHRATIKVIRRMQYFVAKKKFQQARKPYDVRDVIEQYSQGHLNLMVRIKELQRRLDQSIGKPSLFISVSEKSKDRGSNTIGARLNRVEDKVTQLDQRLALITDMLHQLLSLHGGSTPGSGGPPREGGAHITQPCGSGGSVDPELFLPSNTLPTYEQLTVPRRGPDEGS
Sequence of Potassium voltage-gated channel subfamily KQT member 2 (Rattus norvegicus) (O88943 whole entry, looked up): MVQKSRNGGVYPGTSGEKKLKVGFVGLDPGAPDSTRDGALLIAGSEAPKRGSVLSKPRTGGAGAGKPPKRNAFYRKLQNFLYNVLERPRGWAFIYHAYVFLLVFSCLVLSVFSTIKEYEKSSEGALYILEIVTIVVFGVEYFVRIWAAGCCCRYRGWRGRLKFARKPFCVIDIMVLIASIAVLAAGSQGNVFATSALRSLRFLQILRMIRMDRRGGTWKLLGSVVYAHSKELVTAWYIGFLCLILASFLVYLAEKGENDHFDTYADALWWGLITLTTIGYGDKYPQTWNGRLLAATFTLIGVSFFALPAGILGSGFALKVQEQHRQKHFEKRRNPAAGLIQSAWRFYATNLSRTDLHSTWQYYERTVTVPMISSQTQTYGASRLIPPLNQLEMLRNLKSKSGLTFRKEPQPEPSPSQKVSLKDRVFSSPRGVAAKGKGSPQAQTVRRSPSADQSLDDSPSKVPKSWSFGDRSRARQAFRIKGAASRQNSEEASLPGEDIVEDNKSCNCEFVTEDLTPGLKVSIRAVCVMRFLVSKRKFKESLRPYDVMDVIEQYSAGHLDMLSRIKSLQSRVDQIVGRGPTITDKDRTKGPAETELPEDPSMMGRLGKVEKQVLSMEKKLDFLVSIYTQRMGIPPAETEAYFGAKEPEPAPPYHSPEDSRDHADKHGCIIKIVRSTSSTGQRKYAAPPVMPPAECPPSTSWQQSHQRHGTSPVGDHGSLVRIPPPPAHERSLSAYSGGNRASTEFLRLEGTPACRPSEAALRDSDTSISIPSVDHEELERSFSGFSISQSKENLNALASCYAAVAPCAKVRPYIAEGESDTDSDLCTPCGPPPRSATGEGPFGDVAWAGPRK

SMILES | activation [1] | potentiation [2] | potentiation [3] | outcome [4] | outcome [1] | outcome [2] | outcome [3]
Cc1ccccc1C(=O)NNC(=O)C(=O)Nc1cccc(Cl)c1C | 346% (active) | 168% (active) | 406% (active) | inactive |  |  | 
O=C(CN1CCOCC1)N1CCN(c2nnc(-c3ccccc3)c3ccccc23)CC1 |  |  |  | inactive | inactive | inactive | inactive
OCCN1CCN(C2CCC(c3ccc(F)cc3)c3ccc(F)cc32)CC1 (stereo not given) |  |  |  | inactive | inactive | inactive | inactive
COc1ccc(Cl)cc1NC(=O)CNc1ccc(F)cc1C |  |  |  | inactive | inactive | inactive | inactive
C=CCn1c(SCC(N)=O)nc2scc(-c3ccc(C)o3)c2c1=O | 223% (active) | 79.5% (active) | 230% (active) | inactive |  |  | 
COCCn1c(=S)[nH]c2sc3c(c2c1=O)CCCC3 | 325% (active) | 106% (active) | 312% (active) | inactive |  |  | 
C=CCn1c(=S)[nH]c2scc(-c3ccc(C)o3)c2c1=O | 550% (active) | 276% (active) | 580% (active) | inactive |  |  | 
O=C(Nn1c(Cc2cccs2)nc2ccccc2c1=O)c1cccs1 |  |  |  | inactive | inactive | inactive | inactive
S=c1[nH]cnc2sc(-c3ccccc3)cc12 | 520% (active) | 274% (active) | 586% (active) | inactive |  |  | 
CCCCNC(=S)NC(=O)c1ccc([N+](=O)[O-])cc1 | 168% (active) | 29% (active) | 190% (active) | inactive |  |  | 
C=CCN(CC=C)C(=S)NC(=O)c1ccc([N+](=O)[O-])cc1 | 366% (active) | 137% (active) | 359% (active) | inactive |  |  | 
CCN(C(=O)COC(=O)C(Cc1ccccc1)N1C(=O)c2ccccc2C1=O)C1CCS(=O)(=O)C1 (stereo not given) |  |  |  | inactive | inactive | inactive | inactive
CC(C)(C)NC(=O)C(=O)NNC(=O)c1cccc(F)c1 | 201% (active) | 87.5% (active) | 228% (active) | inactive |  |  | 
O=C(c1ccccc1)N1CCC(CC2CC(c3ccc(Cl)cc3)=NO2)(C(=O)NCC2CCCCC2)CC1 (stereo not given) |  |  |  | inactive | inactive | inactive | inactive
COc1ccc2c(CCNC(=O)CN3C(=O)c4ccccc4C3=O)c[nH]c2c1 |  |  |  | inactive | inactive | inactive | inactive
Cc1cccc(NC(=O)c2cccnc2)c1 |  |  |  | inactive | inactive | inactive | inactive
CCOC(=O)c1c(N2C(=O)Nc3ccccc3N2O)n[nH]c1-c1cccc(Cl)c1 |  |  |  | inactive | inactive | inactive | inactive
O=c1[nH]c(=S)[nH]c2sc3c(c12)CCCCCC3 | 138% (active) |  |  | inactive |  | inactive | inactive
O=C(NC(=S)N1CCN(c2ccc(F)cc2)CC1)c1cccs1 | 274% (active) | 84.5% (active) | 338% (active) | inactive |  |  | 
O=C(NNC(=S)NC(=O)c1ccco1)c1ccc(F)cc1 | 198% (active) | 69% (active) | 232% (active) | inactive |  |  | 
O=C1NC(=S)SC1=C1CCCC1 | 142% (active) | 24.5% (active) | 166% (active) | inactive |  |  | 
O=C(CCC(=O)N1CCOc2ccc(Cl)cc21)NCCCN1CCN(c2ccccc2F)CC1 |  |  |  | inactive | inactive | inactive | inactive
O=C(CSc1ccc2ccccc2n1)Nc1ccc(N2CCOCC2)cc1 |  |  |  | inactive | inactive | inactive | inactive
COC(=O)C1=C(C)NC(C)=C(C(=O)OC)C1c1ccccc1[N+](=O)[O-] |  |  |  | inactive | inactive | inactive | inactive
NC(=O)CSc1nnc(-c2ccccc2Br)n1-c1cccc(C(F)(F)F)c1 |  | 43.5% (active) |  | inactive | inactive |  | inactive
O=C(N/N=C/c1cccnc1)c1ccco1 |  |  |  | inactive | inactive | inactive | inactive
CC(C(=O)O)n1c2ccccc2c2cn[nH]c(=O)c21 (stereo not given) |  |  |  | inactive | inactive | inactive | inactive
O=C(CNC(=O)c1ccccc1)NCc1ccc(Cl)cc1 |  |  |  | inactive | inactive | inactive | inactive
COc1ccc(C2NC(c3ccc(OC)c(OC)c3OC)C(C)C(=O)C2C)c(OC)c1OC (stereo not given) |  |  |  | inactive | inactive | inactive | inactive
CCC1Oc2ccc(C)cc2N(CC(=O)N(Cc2ccc(C)o2)C2CC(C)(C)NC(C)(C)C2)C1=O (stereo not given) | 152% (active) | 63.5% (active) | 166% (active) | inactive |  |  | 
